What was measured:
Fibroblast = assay: Incucyte cell viability with human fibroblast; assay type: toxicity, cell-based; settings: 10 µM, compound concentration 10 uM; note: filed as whole numbers so only -1 and 0 and 1 occur
HEK-293T = assay: Multiplex assay against HEK293T; assay type: toxicity, cell-based; settings: human;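 for Population Tubulin-Different-Phenotype (%): share of the cells with healthy nuclei that show this phenotype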
How it was run: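 Imaging took place on a CQ1 microscope at 37°C and 5% CO2 once compound had been added to live cells stained at seeding with Hoechst33342, BioTracker Green Microtubule Cytoskeleton Dye, MitoTracker Red and Annexin V Alexa Fluor 680. CellPathfinder machine-learning gating classed cells as Hoechst high-intensity objects or normal cells, classed normal cells as having healthy, pyknosed or fragmented nuclei, and classed pyknosed cells as mitotic or apoptotic. Tubulin, mitochondrial-mass and membrane-permeability phenotypes are per cents of the healthy-nucleus cells.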

[1] = 12 h, 1 µM, compound concentration 1 uM, replicate 1
[2] = 12 h, 1 µM, compound concentration 1 uM, replicate 2
[3] = 12 h, 10 µM, compound concentration 10 uM, replicate 1
[4] = 12 h, 10 µM, compound concentration 10 uM, replicate 2
[5] = 24 h, 1 µM, compound concentration 1 uM, replicate 1
[6] = 24 h, 1 µM, compound concentration 1 uM, replicate 2
[7] = 24 h, 10 µM, compound concentration 10 uM, replicate 1
[8] = 24 h, 10 µM, compound concentration 10 uM, replicate 2
[9] = 48 h, 1 µM, compound concentration 1 uM, replicate 1
[10] = 48 h, 1 µM, compound concentration 1 uM, replicate 2
[11] = 48 h, 10 µM, compound concentration 10 uM, replicate 1
[12] = 48 h, 10 µM, compound concentration 10 uM, replicate 2

In the case of `CC(/C=C1\SC(=S)N(CCCC(=O)Nc2ccc(C(=O)O)c(O)c2)C1=O)=C\c1ccccc1`, the “Growth Rate” value (Fibroblast; 0 h, replicate number 1, timepoint 0 hours) is reported as 0, the “Growth Rate” value (Fibroblast; 6 h, replicate number 2, timepoint 6 hours) is reported as 0 and the “Growth Rate” value (Fibroblast; 12 h, replicate number 2, timepoint 12 hours) is reported as 0. For the same compound, the “Growth Rate” value (Fibroblast; 18 h, replicate number 1, timepoint 18 hours) was 1, the “Growth Rate” value (Fibroblast; 18 h, replicate number 2, timepoint 18 hours) was 0 and the “Growth Rate” value (Fibroblast; 24 h, replicate number 1, timepoint 24 hours) was 1. The “Growth Rate” value (Fibroblast; 24 h, replicate number 2, timepoint 24 hours) was 0, the “Population Apoptotic (%)” value (HEK-293T; [1]) was 38% and the “Population Fragmented Nuclei (%)” value (HEK-293T; [1]) was 11%. For the same compound, the “Population Healthy Nuclei (%)” value (HEK-293T; [1]) was 34%, the “Population Hoechst High Intensity Objects (%)” value (HEK-293T; [1]) was 9% and the “Population Membrane Permeable-Phenotype (%)” value (HEK-293T; [1]) was 3%. The “Population Mitochondria Different-Phenotype (%)” value (HEK-293T; [1]) was 68%, the “Population Mitotic Cells (%)” value (HEK-293T; [1]) was 61% and the “Population Normal (%)” value (HEK-293T; [1]) was 90%. For the same compound, the “Population Pyknosed Nuclei (%)” value (HEK-293T; [1]) was 53%, the “Population Tubulin-Different-Phenotype (%)” value (HEK-293T; [1]) was 34% and the “Total Cell Count” value (HEK-293T; [1]) was 251. The “Population Apoptotic (%)” value (HEK-293T; [2]) was 5%, the “Population Fragmented Nuclei (%)” value (HEK-293T; [2]) was 2% and the “Population Healthy Nuclei (%)” value (HEK-293T; [2]) was 44%. The “Population Hoechst High Intensity Objects (%)” value (HEK-293T; [2]) was 2%, the “Population Membrane Permeable-Phenotype (%)” value (HEK-293T; [2]) was 9% and the “Population Mitochondria Different-Phenotype (%)” value (HEK-293T; [2]) was 20%. For the same compound, the “Population Mitotic Cells (%)” value (HEK-293T; [2]) was 94%, the “Population Normal (%)” value (HEK-293T; [2]) was 97% and the “Population Pyknosed Nuclei (%)” value (HEK-293T; [2]) was 52%. For the same compound, the “Population Tubulin-Different-Phenotype (%)” value (HEK-293T; [2]) was 21%, the “Total Cell Count” value (HEK-293T; [2]) was 242 and the “Population Apoptotic (%)” value (HEK-293T; [3]) was 40%. The “Population Fragmented Nuclei (%)” value (HEK-293T; [3]) was 10%, the “Population Healthy Nuclei (%)” value (HEK-293T; [3]) was 35% and the “Population Hoechst High Intensity Objects (%)” value (HEK-293T; [3]) was 13%. The “Population Membrane Permeable-Phenotype (%)” value (HEK-293T; [3]) was 6%, the “Population Mitochondria Different-Phenotype (%)” value (HEK-293T; [3]) was 65% and the “Population Mitotic Cells (%)” value (HEK-293T; [3]) was 59%. For the same compound, the “Population Normal (%)” value (HEK-293T; [3]) was 86%, the “Population Pyknosed Nuclei (%)” value (HEK-293T; [3]) was 54% and the “Population Tubulin-Different-Phenotype (%)” value (HEK-293T; [3]) was 34%. The “Total Cell Count” value (HEK-293T; [3]) was 255, the “Population Apoptotic (%)” value (HEK-293T; [4]) was 8% and the “Population Fragmented Nuclei (%)” value (HEK-293T; [4]) was 5%. For the same compound, the “Population Healthy Nuclei (%)” value (HEK-293T; [4]) was 50%, the “Population Hoechst High Intensity Objects (%)” value (HEK-293T; [4]) was 1% and the “Population Membrane Permeable-Phenotype (%)” value (HEK-293T; [4]) was 5%. The “Population Mitochondria Different-Phenotype (%)” value (HEK-293T; [4]) was 5%, the “Population Mitotic Cells (%)” value (HEK-293T; [4]) was 91% and the “Population Normal (%)” value (HEK-293T; [4]) was 98%. The “Population Pyknosed Nuclei (%)” value (HEK-293T; [4]) was 43%, the “Population Tubulin-Different-Phenotype (%)” value (HEK-293T; [4]) was 8% and the “Total Cell Count” value (HEK-293T; [4]) was 269. The “Population Apoptotic (%)” value (HEK-293T; [5]) was 41%, the “Population Fragmented Nuclei (%)” value (HEK-293T; [5]) was 13% and the “Population Healthy Nuclei (%)” value (HEK-293T; [5]) was 41%. The “Population Hoechst High Intensity Objects (%)” value (HEK-293T; [5]) was 13%, the “Population Membrane Permeable-Phenotype (%)” value (HEK-293T; [5]) was 1% and the “Population Mitochondria Different-Phenotype (%)” value (HEK-293T; [5]) was 53%. The “Population Mitotic Cells (%)” value (HEK-293T; [5]) was 58%, the “Population Normal (%)” value (HEK-293T; [5]) was 86% and the “Population Pyknosed Nuclei (%)” value (HEK-293T; [5]) was 45%. The “Population Tubulin-Different-Phenotype (%)” value (HEK-293T; [5]) was 26%, the “Total Cell Count” value (HEK-293T; [5]) was 263 and the “Population Apoptotic (%)” value (HEK-293T; [6]) was 16%. The “Population Fragmented Nuclei (%)” value (HEK-293T; [6]) was 5%, the “Population Healthy Nuclei (%)” value (HEK-293T; [6]) was 62% and the “Population Hoechst High Intensity Objects (%)” value (HEK-293T; [6]) was 1%. The “Population Membrane Permeable-Phenotype (%)” value (HEK-293T; [6]) was 13%, the “Population Mitochondria Different-Phenotype (%)” value (HEK-293T; [6]) was 10% and the “Population Mitotic Cells (%)” value (HEK-293T; [6]) was 84%. For the same compound, the “Population Normal (%)” value (HEK-293T; [6]) was 98%, the “Population Pyknosed Nuclei (%)” value (HEK-293T; [6]) was 32% and the “Population Tubulin-Different-Phenotype (%)” value (HEK-293T; [6]) was 30%. For the same compound, the “Total Cell Count” value (HEK-293T; [6]) was 315, the “Population Apoptotic (%)” value (HEK-293T; [7]) was 41% and the “Population Fragmented Nuclei (%)” value (HEK-293T; [7]) was 11%. The “Population Healthy Nuclei (%)” value (HEK-293T; [7]) was 38%, the “Population Hoechst High Intensity Objects (%)” value (HEK-293T; [7]) was 16% and the “Population Membrane Permeable-Phenotype (%)” value (HEK-293T; [7]) was 2%. For the same compound, the “Population Mitochondria Different-Phenotype (%)” value (HEK-293T; [7]) was 60%, the “Population Mitotic Cells (%)” value (HEK-293T; [7]) was 58% and the “Population Normal (%)” value (HEK-293T; [7]) was 83%. For the same compound, the “Population Pyknosed Nuclei (%)” value (HEK-293T; [7]) was 49%, the “Population Tubulin-Different-Phenotype (%)” value (HEK-293T; [7]) was 50% and the “Total Cell Count” value (HEK-293T; [7]) was 261. For the same compound, the “Population Apoptotic (%)” value (HEK-293T; [8]) was 7%, the “Population Fragmented Nuclei (%)” value (HEK-293T; [8]) was 2% and the “Population Healthy Nuclei (%)” value (HEK-293T; [8]) was 72%. For the same compound, the “Population Hoechst High Intensity Objects (%)” value (HEK-293T; [8]) was 1%, the “Population Membrane Permeable-Phenotype (%)” value (HEK-293T; [8]) was 13% and the “Population Mitochondria Different-Phenotype (%)” value (HEK-293T; [8]) was 5%. For the same compound, the “Population Mitotic Cells (%)” value (HEK-293T; [8]) was 92%, the “Population Normal (%)” value (HEK-293T; [8]) was 98% and the “Population Pyknosed Nuclei (%)” value (HEK-293T; [8]) was 24%. The “Population Tubulin-Different-Phenotype (%)” value (HEK-293T; [8]) was 23%, the “Total Cell Count” value (HEK-293T; [8]) was 356 and the “Population Apoptotic (%)” value (HEK-293T; [9]) was 31%. The “Population Fragmented Nuclei (%)” value (HEK-293T; [9]) was 19%, the “Population Healthy Nuclei (%)” value (HEK-293T; [9]) was 40% and the “Population Hoechst High Intensity Objects (%)” value (HEK-293T; [9]) was 10%. For the same compound, the “Population Membrane Permeable-Phenotype (%)” value (HEK-293T; [9]) was 4%, the “Population Mitochondria Different-Phenotype (%)” value (HEK-293T; [9]) was 24% and the “Population Mitotic Cells (%)” value (HEK-293T; [9]) was 68%. For the same compound, the “Population Normal (%)” value (HEK-293T; [9]) was 89%, the “Population Pyknosed Nuclei (%)” value (HEK-293T; [9]) was 40% and the “Population Tubulin-Different-Phenotype (%)” value (HEK-293T; [9]) was 26%. The “Total Cell Count” value (HEK-293T; [9]) was 330, the “Population Apoptotic (%)” value (HEK-293T; [10]) was 3% and the “Population Fragmented Nuclei (%)” value (HEK-293T; [10]) was 4%. For the same compound, the “Population Healthy Nuclei (%)” value (HEK-293T; [10]) was 83%, the “Population Hoechst High Intensity Objects (%)” value (HEK-293T; [10]) was 3% and the “Population Membrane Permeable-Phenotype (%)” value (HEK-293T; [10]) was 9%. For the same compound, the “Population Mitochondria Different-Phenotype (%)” value (HEK-293T; [10]) was 3%, the “Population Mitotic Cells (%)” value (HEK-293T; [10]) was 96% and the “Population Normal (%)” value (HEK-293T; [10]) was 96%. The “Population Pyknosed Nuclei (%)” value (HEK-293T; [10]) was 11%, the “Total Cell Count” value (HEK-293T; [10]) was 570 and the “Population Apoptotic (%)” value (HEK-293T; [11]) was 49%. The “Population Fragmented Nuclei (%)” value (HEK-293T; [11]) was 17%, the “Population Healthy Nuclei (%)” value (HEK-293T; [11]) was 44% and the “Population Hoechst High Intensity Objects (%)” value (HEK-293T; [11]) was 12%. The “Population Membrane Permeable-Phenotype (%)” value (HEK-293T; [11]) was 2%, the “Population Mitochondria Different-Phenotype (%)” value (HEK-293T; [11]) was 26% and the “Population Mitotic Cells (%)” value (HEK-293T; [11]) was 50%. The “Population Normal (%)” value (HEK-293T; [11]) was 87%, the “Population Pyknosed Nuclei (%)” value (HEK-293T; [11]) was 37% and the “Population Tubulin-Different-Phenotype (%)” value (HEK-293T; [11]) was 29%. For the same compound, the “Total Cell Count” value (HEK-293T; [11]) was 339, the “Population Apoptotic (%)” value (HEK-293T; [12]) was 12% and the “Population Fragmented Nuclei (%)” value (HEK-293T; [12]) was 7%. The “Population Healthy Nuclei (%)” value (HEK-293T; [12]) was 86%, the “Population Hoechst High Intensity Objects (%)” value (HEK-293T; [12]) was 3% and the “Population Membrane Permeable-Phenotype (%)” value (HEK-293T; [12]) was 9%. For the same compound, the “Population Mitochondria Different-Phenotype (%)” value (HEK-293T; [12]) was 3%, the “Population Mitotic Cells (%)” value (HEK-293T; [12]) was 87% and the “Population Normal (%)” value (HEK-293T; [12]) was 96%. The “Population Pyknosed Nuclei (%)” value (HEK-293T; [12]) was 6%, the “Population Tubulin-Different-Phenotype (%)” value (HEK-293T; [12]) was 16% and the “Total Cell Count” value (HEK-293T; [12]) was 675.
